Data reported in ChEMBL document CHEMBL1124756, “The discovery of potent nonpeptide angiotensin II receptor antagonists: a new class of potent antihypertensives” (J Med Chem, 1990).

Key:
Angiotensin II receptor [1] = target: T1, Angiotensin II receptor (Rattus norvegicus, UniProt P29089+P25095+P35351); experiment: Inhibitory concentration that gave 50 percent displacement of specific binding of [3H]AII (2 nM) to Angiotensin II receptor; assay type: protein assay
T1 sequence (P29089 whole entry): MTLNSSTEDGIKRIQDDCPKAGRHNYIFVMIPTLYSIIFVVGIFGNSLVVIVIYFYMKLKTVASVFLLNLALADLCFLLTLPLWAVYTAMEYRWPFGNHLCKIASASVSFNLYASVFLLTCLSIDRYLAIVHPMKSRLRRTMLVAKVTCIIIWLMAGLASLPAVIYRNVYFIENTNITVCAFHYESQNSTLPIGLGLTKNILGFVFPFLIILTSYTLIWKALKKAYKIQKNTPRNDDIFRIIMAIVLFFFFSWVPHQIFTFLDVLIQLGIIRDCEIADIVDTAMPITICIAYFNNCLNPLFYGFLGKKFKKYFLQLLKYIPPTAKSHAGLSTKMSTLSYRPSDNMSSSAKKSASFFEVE
T1 sequence (P25095 whole entry): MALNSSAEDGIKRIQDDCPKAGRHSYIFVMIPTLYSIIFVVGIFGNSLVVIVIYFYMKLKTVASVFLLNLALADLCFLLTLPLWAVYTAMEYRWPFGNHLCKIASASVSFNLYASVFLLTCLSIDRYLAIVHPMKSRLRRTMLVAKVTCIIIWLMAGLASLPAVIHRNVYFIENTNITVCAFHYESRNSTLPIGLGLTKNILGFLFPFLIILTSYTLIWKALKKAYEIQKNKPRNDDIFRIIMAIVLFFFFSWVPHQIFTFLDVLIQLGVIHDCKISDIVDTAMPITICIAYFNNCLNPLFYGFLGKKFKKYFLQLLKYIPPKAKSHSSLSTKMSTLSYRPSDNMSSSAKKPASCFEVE
T1 sequence (P35351 whole entry): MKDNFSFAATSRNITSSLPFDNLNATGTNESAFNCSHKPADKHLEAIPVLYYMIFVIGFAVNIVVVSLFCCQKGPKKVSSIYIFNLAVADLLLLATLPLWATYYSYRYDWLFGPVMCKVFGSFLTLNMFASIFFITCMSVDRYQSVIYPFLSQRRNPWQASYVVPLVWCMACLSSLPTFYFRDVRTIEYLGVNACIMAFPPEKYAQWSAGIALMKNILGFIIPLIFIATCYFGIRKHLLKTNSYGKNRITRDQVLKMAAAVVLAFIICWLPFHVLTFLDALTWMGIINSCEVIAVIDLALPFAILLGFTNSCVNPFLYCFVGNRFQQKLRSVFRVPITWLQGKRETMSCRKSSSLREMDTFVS
Procedure, shortened: (§1)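 Rat adrenal cortical microsomes from male Sprague–Dawley rats, resuspended in 50 mM Tris pH 7.2, 5 mM MgCl2, 0.25% BSA. Membranes (0.02–0.03 mg protein) incubated with [3H]AII 2 nM plus varying inhibitor concentrations, 60 min at 25 °C with shaking. Glass-fiber filtration, scintillation counting, duplicates. Nonspecific binding defined with 1 μM unlabeled AII. IC50 taken from linear portion of displacement curve.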

[2] = Dissociation constant (pKa); assay type: physicochemical
Angiotensin II receptor [3] = target: T1, Angiotensin II receptor; experiment: Inhibitory concentration that gave 50 percent displacement of specific binding of [3H]AII (2 nM) to Angiotensin ll receptor; assay type: protein assay; procedure, shortened: as §1

SMILES | IC50 (Angiotensin II receptor [1]) | pKa [2] | IC50 (Angiotensin II receptor [3])
CCCCCCCc1nccn1Cc1ccc(NC(=O)c2ccccc2C(=O)O)cc1 | 1.1 µM | – | –
CCCCc1nc(Cl)c(CC(=O)OC)n1Cc1ccc(NC(=O)/C=C\C(=O)O)cc1 | 11 µM | – | –
CCCCc1nc(Cl)c(Cc2nnn[nH]2)n1Cc1cccc(-c2nnn[nH]2)c1 | 3.8 µM | – | –
CCCCc1nc(CO)c(Cl)n1Cc1ccc(C(=O)O)cc1 | 100 µM | – | –
CCCCc1nc(Cl)c(COC)n1Cc1ccc(NC(=O)C(CC(=O)O)c2ccccc2)cc1 (configuration not stated) | 7.5 µM | – | –
CCCCc1nc(Cl)c(CO)n1Cc1ccc(/C=N/O)cc1 | > 100 µM | – | –
CCCCc1nc(Cl)c(CC(=O)OC)n1Cc1ccc(NC(=O)c2ccccc2-c2ccccc2C(=O)O)cc1 | 0.19 µM | – | –
CCCCc1nc(Cl)c(CC(=O)OC)n1Cc1ccc(NC(=O)c2cc(Br)ccc2NS(=O)(=O)C(F)(F)F)cc1 | 40 µM | 4.5 | –
O=C(O)c1ccccc1C(=O)Nc1ccc(Cn2cncc2CO)cc1 | – | – | > 100 µM
O=C(O)c1ccccc1C(=O)Nc1ccc(Cn2c(CCCc3ccccc3)nc(Cl)c2CO)cc1 | 80 µM | – | –
O=C(O)c1ccccc1C(=O)Nc1ccc(Cn2ccnc2CCc2ccccc2)cc1 | – | – | 9.4 µM
CCCCc1nc(Cl)c(COC)n1Cc1ccc(N(C)C(=O)c2c(Cl)ccc(Cl)c2C(=O)O)cc1 | 5.7 µM | – | –
CCCCc1nc(Cl)c(COC)n1Cc1ccc(C(=O)N[C@H](Cc2ccccc2)C(=O)O)cc1 | 6.1 µM | – | –
CCCCc1nc(Cl)c(CC(=O)O)n1Cc1cccc(C(=O)O)c1 | 100 µM | – | –
CCCCc1nc(Cl)c(CC(=O)OC)n1Cc1ccc(NC(=O)c2cc(C)ccc2C(=O)O)cc1 | 0.38 µM | – | –
CCCCc1nc(Cl)c(Cc2nnn[nH]2)n1Cc1ccc(-c2nnn[nH]2)cc1 | 1.2 µM | 4 | –
CCCCc1nc(Cl)c(COC)n1Cc1ccc(C(=O)N[C@@H](Cc2ccccc2)C(=O)O)cc1 | 22 µM | – | –
CCCCc1nc(Cl)c(CC(=O)OC)n1Cc1ccc(NC(=O)c2c(C)cccc2C(=O)O)cc1 | 0.032 µM | – | –
O=C(O)c1ccccc1C(=O)Nc1ccc(Cn2ccnc2CC2CCCCC2)cc1 | – | – | 2.8 µM
CCCCc1nc(Cl)c(COC)n1Cc1ccc(C(=O)N2CCC[C@@H]2C(=O)O)cc1 | 120 µM | – | –
CCCCc1nc(Cl)c(CC(=O)OC)n1Cc1ccc(NC(=O)c2ccc(NS(=O)(=O)C(F)(F)F)cc2)cc1 | 84 µM | – | –
CCCCc1nc(Cl)c(CC(=O)OC)n1Cc1ccc(NC(=O)C(F)(F)F)cc1 | 27 µM | 9.5 | –
CCCCc1nc(Cl)c(CC(=O)OC)n1Cc1ccc(NC(=O)C2CCCCC2NS(=O)(=O)C(F)(F)F)cc1 (stereo in doubt; 51) | 4.5 µM | 7.6 | –

SMILES | IC50 (Angiotensin II receptor [1]) | pKa [2] | IC50 (Angiotensin II receptor [3])
CCCCc1nc(CC(=O)OC)c(Cl)n1Cc1ccc(NC(=O)c2ccccc2C(=O)O)cc1 | 0.42 µM | – | –
CCCCc1nc(Cl)c(CC(=O)OC)n1Cc1ccc(N2C(=O)c3ccccc3C2=O)cc1 | 3.1 µM | – | –
CCCCc1nc(Cl)c(COC(C)=O)n1Cc1ccc(C(=O)O)cc1 | 5.3 µM | – | –
CCCCc1nc(Cl)c(CC(=O)OC)n1Cc1ccc(NCc2ccccc2)cc1 | 40 µM | – | –
Cc1nccn1Cc1ccc(NC(=O)c2ccccc2C(=O)O)cc1 | – | – | 100 µM
CCCCc1nc(Cl)c(CC(=O)OC)n1Cc1ccc(NC(=O)c2cc([N+](=O)[O-])cc([N+](=O)[O-])c2O)cc1 | > 30 µM | 4.3 | –
CCCCc1nc(Cl)c(CO)n1Cc1ccc(OC)cc1 | 100 µM | – | –
CCCCc1nccn1Cc1ccc(NC(=O)c2ccccc2C(=O)O)cc1 | – | – | 0.62 µM
CCCCc1nc(Cl)c(CC(=O)OC)n1Cc1ccc(NC(=O)c2cc3ccccc3cc2C(=O)O)cc1 | 5.8 µM | – | –
CCCCc1nc(Cl)c(CC(=O)OC)n1Cc1ccc(NC(=O)c2ccccc2NS(=O)(=O)C(F)(F)F)cc1 | 0.5 µM | 4.5 | –
COc1ccc(Cc2nccn2Cc2ccc(NC(=O)c3ccccc3C(=O)O)cc2)cc1 | – | – | 2.5 µM
CCCCc1nc(Cl)c(COC)n1Cc1ccc(C(=O)N2CCC[C@H]2C(=O)O)cc1 | 6.4 µM | – | –
CCCCc1nc(Cl)c(CC(=O)OC)n1Cc1ccc(NC(=O)c2cc(Cl)ccc2NS(=O)(=O)C(F)(F)F)cc1 | 5.9 µM | 4.5 | –
CCCCc1nc(Cl)c(CC(=O)OC)n1Cc1ccc(NC(=O)c2c(OC)cccc2C(=O)O)cc1 | 0.08 µM | – | –
CCCCc1nc(Cl)c(COC)n1Cc1ccc(C(=O)Nc2cccc(C)c2C(=O)O)cc1 | 0.5 µM | – | –
CCCCc1nc(Cl)c(CC(=O)O)n1Cc1ccccc1C(=O)O | 38 µM | – | –
CCc1nccn1Cc1ccc(NC(=O)c2ccccc2C(=O)O)cc1 | – | – | 8.5 µM
CCCCc1nc(Cl)c(CC(=O)OC)n1Cc1ccccc1NC(=O)c1ccccc1C(=O)O | 100 µM | – | –
CCCCc1nc(Cl)c(CC(=O)OC)n1Cc1ccc(NC(=O)c2cccc(C)c2NS(=O)(=O)C(F)(F)F)cc1 | 0.19 µM | 4.5 | –
CCCCc1nc(Cl)c(COC)n1Cc1ccc(C(=O)Nc2ccccc2-c2nn[nH]n2)cc1 | 0.57 µM | – | –
CCCCc1nc(Cl)c(CC(=O)O)n1Cc1ccccc1[N+](=O)[O-] | 15 µM | – | –
CCCCc1nc(Cl)c(CC(=O)OC)n1Cc1ccc(NC(=O)c2ccccc2NS(C)(=O)=O)cc1 | 2.3 µM | 8.9 | –
CCCCCc1nccn1Cc1ccc(NC(=O)c2ccccc2C(=O)O)cc1 | – | – | 0.24 µM

SMILES | IC50 (Angiotensin II receptor [1]) | pKa [2] | IC50 (Angiotensin II receptor [3])
CCCCc1nc(Cl)c(CC(=O)OC)n1Cc1ccc(N(Cc2ccccc2)C(=O)c2ccccc2NS(=O)(=O)C(F)(F)F)cc1 | 2.7 µM | 4.5 | –
CCCCc1nc(Cl)c(CO)n1Cc1ccc(C=O)cc1 | 28 µM | – | –
CCCCc1nc(CC(=O)O)c(Cl)n1Cc1ccc(C(=O)O)cc1 | 19 µM | – | –
CCCCc1nc(Cl)c(CC(=O)O)n1Cc1ccc(CC(=O)O)cc1 | 13 µM | – | –
CCCCc1nc(Cl)c(CC(=O)OC)n1Cc1ccc(NC(=O)c2cccc(NS(=O)(=O)C(F)(F)F)c2)cc1 | 1.3 µM | – | –
CCCCc1nc(Cl)c(CC(=O)OC)n1Cc1ccc(N)cc1 | 100 µM | – | –
C1CCC(NC2CCCCC2)CC1.CCCCc1nc(Cl)c(CC(=O)OC)n1Cc1ccc(NC(=O)c2c(Cl)ccc(Cl)c2C(=O)O)cc1 | 0.018 µM | – | –
CCCCc1nc(Cl)c(CC(=O)OC)n1Cc1ccc(NC(=O)c2ccc([N+](=O)[O-])cc2C(=O)O)cc1 | 6.9 µM | – | –
CCCCc1nc(Cl)c(COC)n1Cc1ccc(NC(=O)CC(C(=O)O)c2ccccc2)cc1 (configuration not stated) | 2.8 µM | – | –
CCCCCCc1nccn1Cc1ccc(NC(=O)c2ccccc2C(=O)O)cc1 | – | – | 0.35 µM
CCCc1nccn1Cc1ccc(NC(=O)c2ccccc2C(=O)O)cc1 | – | – | 3.7 µM
CCCCc1nc(Cl)c(CC(=O)OC)n1Cc1ccc(NS(=O)(=O)C(F)(F)F)cc1 | 2.1 µM | 4.5 | –
CCCCc1nc(Cl)c(CC(=O)OC)n1Cc1ccc(N2C(=O)C(c3ccccc3)=C(c3ccccc3)C2=O)cc1 | > 10 µM | – | –
O=C(O)c1ccccc1C(=O)Nc1ccc(Cn2ccnc2)cc1 | – | – | 100 µM
CCCCc1nc(Cl)c(COC)n1Cc1ccc(C(=O)Nc2ccccc2C(=O)O)cc1 | 8 µM | – | –
CCCCc1nc(Cl)c(CC(=O)OC)n1Cc1ccc(NC(=O)c2cc(I)ccc2NS(=O)(=O)C(F)(F)F)cc1 | 3.4 µM | 4.5 | –
CCCCc1nc(Cl)c(CC(=O)OC)n1Cc1ccc([N+](=O)[O-])cc1 | 100 µM | – | –
CC(C)c1nccn1Cc1ccc(NC(=O)c2ccccc2C(=O)O)cc1 | – | – | 12 µM
CCCCc1nc(Cl)c(CC(=O)OC)n1Cc1ccc(NC(=O)C2CCCCC2NS(=O)(=O)C(F)(F)F)cc1 (stereo in doubt; 50) | 3.9 µM | 7.6 | –
CCCCc1nc(Cl)c(CC(=O)OC)n1Cc1ccc(NC(=O)c2cccc([N+](=O)[O-])c2C(=O)O)cc1 | 0.4 µM | – | –
CCCCc1nc(Cl)c(CC(=O)OC)n1Cc1ccc(NC(=O)c2cc(C)ccc2NS(=O)(=O)C(F)(F)F)cc1 | 0.81 µM | 4.5 | –
CCCCc1nc(Cl)c(CC(=O)OC)n1Cc1ccccc1NC(=O)c1ccccc1NS(=O)(=O)C(F)(F)F | > 100 µM | – | –
